# Screens as filed in PubChem.
# PPC-1+TRAIL kill: compounds killing PPC-1 cancer cells with TRAIL present, primary screen, TRAIL potentiator project, ATPLite luminescence, uHTS; cell killing (% activity), % at 4 µM or 5 µM; 220,000 compounds, 0.41% hits; PPC-1 cells + TRAIL, ATPLite viability luminescence;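 active = cell killing above 50% in the first pass at 4 µM, then a duplicate retest at 5 µM averaging 50% or more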
# FLuc inhib CS: firefly luciferase enzyme inhibitors, primary screen, artefact control for luciferase-based inhibitor screens, biochemical, luminescence, ATPLite; 200,000 compounds, 1.5% hits; Luciferin 4-monooxygenase (Photinus pyralis), P08659; AID 1006, 2008; 10 min; inhibition, % at 10 µM;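 active = inhibition above about 50% when tested at 10 µM, limit read from the data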
# Target sequence (P08659 whole entry, looked up): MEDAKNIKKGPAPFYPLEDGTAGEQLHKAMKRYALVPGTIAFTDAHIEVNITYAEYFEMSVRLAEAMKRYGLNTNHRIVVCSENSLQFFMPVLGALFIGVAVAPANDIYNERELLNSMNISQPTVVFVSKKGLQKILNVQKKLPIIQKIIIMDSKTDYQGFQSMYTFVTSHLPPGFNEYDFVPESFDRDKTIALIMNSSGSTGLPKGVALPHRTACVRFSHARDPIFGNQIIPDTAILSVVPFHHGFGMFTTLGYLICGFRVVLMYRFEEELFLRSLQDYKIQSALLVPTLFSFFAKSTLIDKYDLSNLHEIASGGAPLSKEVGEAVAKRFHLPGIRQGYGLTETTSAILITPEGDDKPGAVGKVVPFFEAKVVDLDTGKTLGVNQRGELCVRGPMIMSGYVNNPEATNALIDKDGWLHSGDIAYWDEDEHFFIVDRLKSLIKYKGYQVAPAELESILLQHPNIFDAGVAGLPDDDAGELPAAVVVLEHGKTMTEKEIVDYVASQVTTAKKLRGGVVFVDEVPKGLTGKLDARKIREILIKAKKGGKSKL
# FLuc act counter: FLuc activators, initial screening, artefact control for FLuc-dependent activation tests, biochemical, ATPlite luminescence; 200,000 tested, under 10 active; AID 1027, 2008; Luciferin 4-monooxygenase (Photinus pyralis), P08659; activation factor at 10 µM; ATPlite luciferase biochemical, 10 min; 0 = ATP-free wells, 1 = DMSO control;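 active = luciferase activation factor, scaled between plate controls, of at least 2 with compound at 10 µM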
#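 System: cell-free luciferase reagent; medium: PBS as buffer for the ATP substrate; doses: test compounds dosed from 2 mM stocks in 100% DMSO; incubation: 10 min, room temperature; measured by: luminescence from luciferase reaction; read-out: luciferase activation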
# APP 5'UTR act: activators of APP 5'UTR luciferase reporter, primary screen, SH-SY5Y cells; SH-SY5Y APP 5'UTR luciferase reporter, luminescence; zero percent = DMSO vehicle wells; activation, % at 2 µM; 190,000 compounds, 1% hits; AID 1276, 2008;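 active = activation above a set limit, based on mean plus 3 SD of controls, cut at about 140% in these data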
# NF-kB expr up: activators of NF-kB expression in neurons, primary screen, cell-based, HTS | human neuronal cells, NF-kB reporter expression; active compounds read high | fold change at 12.5 µM | 190,000 compounds, 1.6% hits | AID 1239, 2008; in the data active = fold change above about 3.3
# C8 TRAIL sens: viability loss with TRAIL in NB7+C8 cells, primary screen, TRAIL sensitizer project, cell-based, ATPlite luminescence | inhibition (viability loss, TRAIL sensitization), % at 10 µM | 360,000 compounds, 1% hits | AID 624354, 2012;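 active = compounds causing at least 50% loss of cell viability in the single-dose screen, relative to plate controls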
# Numbers stand for hits; - = inactive; . = no result given. A selection: hits, their analogues and other compounds. The true share with any hit is near 2.2%.
SMILES,PPC-1+TRAIL kill,FLuc inhib CS,FLuc act counter,APP 5'UTR act,NF-kB expr up,C8 TRAIL sens
C[C@@H]1CN([C@@H](C)CO)C(=O)CCCn2nncc2CO[C@H]1CN(C)S(=O)(=O)c1ccc2ccccc2c1,.,.,.,.,.,-
COc1ccc(-c2cc(C(=O)NC(C)C)no2)cc1,-,-,-,-,3.68,-
O=C(NNC(=S)Nc1ccc(Br)cc1)c1cccnc1,.,.,.,.,.,-
O=C(Nc1ccc(N2CCOCC2)cc1)c1ccncc1,-,-,-,-,-,-
Cc1ccc(/C=C/C(=O)NC2=NCCS2)cc1,-,86,-,180,5.6,76
COc1ccc(C(=O)Nc2nnc(SCC(=O)NCc3ccco3)s2)c(OC)c1,.,.,.,.,.,58.8
O=C(NOCc1ccccc1)c1ccc(Cl)cc1Cl,.,.,.,.,.,57.8
CN(C)CCNCCCNc1c2ccccc2nc2cccc([N+](=O)[O-])c12,.,.,.,.,.,61
C/C(=N/O)c1ccccn1,-,-,-,-,-,-
CCOC(=O)c1cc(-c2ccc(C)cc2)nc2nc(SC)[nH]c(=O)c12,-,-,-,-,3.99,-
COC(C(=O)Nc1c(F)cccc1F)c1ccccc1 (stereo unspecified),-,-,-,-,-,-
CC(Sc1nnc(-c2cccnc2)n1N)C(=O)Nc1ccc2c(c1)OCCO2 (stereo unspecified),.,.,.,.,.,-
COc1ccc(C(=O)Nc2nnc(-c3cccs3)s2)cc1,-,-,-,-,3.34,-
Oc1ccc(C=Nc2ccc(N3CCOCC3)cc2)c(O)c1,-,78,-,-,-,-
O=C(/C=C/Nc1ccc(F)cc1Br)c1ccccc1,85,96,-,149,-,95
COc1cc(NC(=O)COc2ccc(-n3ccnc3)cc2)cc(OC)c1,-,-,-,-,-,-
CCN(CC)S(=O)(=O)c1cc(NC(=O)Cn2ncc(Cl)c(Cl)c2=O)ccc1C,-,.,.,.,.,62
Cc1ccc(NC(=O)[C@@H]2CCCN2C(=O)c2cccs2)cc1S(=O)(=O)N1CCCCC1,.,.,.,.,.,-
COc1ccc(NC(=O)c2ccc3c(c2)OCO3)cc1Cl,-,61.0,-,137.7,4.97,-
CCN(CC)c1ccc(C(=O)O)cc1,-,-,-,-,-,-
CCOc1ccccc1CN1C(=O)c2ccccc2C1C(=O)NC(C)CC (stereo unspecified),-,-,-,-,-,-
COC(=O)C1C2CC(C(Br)C2Br)C1C(=O)O (stereo unspecified),.,.,.,.,.,-
COc1cc(/C=C/c2ccc3cccc(O)c3n2)ccc1O,.,.,.,.,.,-
CSc1nsc(SCC(=O)Nc2ccc3c(c2)OCCO3)n1,-,-,-,141,4,-
CC1(C)Cc2c(sc(NC(=O)Cc3ccccc3)c2C#N)CO1,-,.,.,.,.,-
SMILES,PPC-1+TRAIL kill,FLuc inhib CS,FLuc act counter,APP 5'UTR act,NF-kB expr up,C8 TRAIL sens
O=C(NCCCCCCNC(=O)OCc1ccccc1)OCc1ccccc1,.,.,.,.,.,-
CCN(CC)C(=O)c1cc(-c2ccc(Br)cc2)on1,-,-,-,-,3.3,-
Cc1ccc(Nc2nc(-c3ccc(O)c(O)c3)cs2)nc1,-,-,-,-,9.45,.
Nc1nc(-c2nc3ccccc3[nH]2)cs1,-,63,-,140,4.3,-
COc1cc(OC)c(C(=O)Nc2cccnc2)cc1OC,.,.,.,.,.,-
c1ccc(-c2nc3c(ccc4ccccc43)[nH]2)nc1,-,-,-,-,3.7,-
Cc1ccc(C(=O)Nc2ccc(O)cc2C(=O)O)cc1C,-,69,-,-,-,-
COc1ccc(Oc2c(Cl)cnn(-c3ccc(Cl)c(Cl)c3)c2=O)cc1,-,-,-,-,-,89
CCOc1ncccc1C(=O)NNC(=O)CSc1ccc(Cl)cc1,.,.,.,.,.,-
COc1ccc(-c2cc(=O)oc3cc(OC(C)C(=O)NCc4ccccn4)ccc23)cc1 (stereo unspecified),.,.,.,.,.,-
Cc1ccccc1C(=O)Nc1ccc(Br)cn1,-,-,-,-,3.8,-
N#Cc1c(-n2cccc2/C=N/O)sc2c1CCCC2,-,-,-,-,-,-
COc1cc(/C=N\NC(=O)c2ccc(=O)[nH]n2)cc(OC)c1OC,-,-,-,-,3.5,-
C[C@@H]1CN([C@@H](C)CO)C(=O)c2cccc(NC(=O)c3nc4ccccc4s3)c2O[C@@H]1CN(C)CC1CC1,.,.,.,.,.,-
CCOc1ccc(S(=O)(=O)NC2=NCCCCC2)cc1,.,.,.,.,.,-
CCCc1ccc(-c2ccc(-c3noc(-c4ccncc4)n3)cc2)nc1,.,.,.,.,.,-
Cc1ccc(-c2nc(NC(=O)c3nn(C)cc3[N+](=O)[O-])sc2C)cc1C,-,-,-,-,-,95
O=c1cc(-c2ccc(F)cc2)oc2ccccc12,.,.,.,-,.,-
COc1ccccc1NC(=O)N(C)C[C@H]1OCc2cnnn2CCCC(=O)N([C@H](C)CO)C[C@@H]1C,.,.,.,.,.,-
O=[N+]([O-])c1ccc(-c2cnc3ccccc3n2)cc1,.,.,.,.,.,-
Oc1cccc2ccc(/C=C/c3ccccc3Br)nc12,.,.,.,.,.,-
CCC/C=N/NC(=O)c1cc(-c2ccccc2)nc2ccccc12,-,-,-,-,-,-
COc1cccc(C(=O)Nc2ccc(C(=O)NCC3CCCO3)cc2)c1 (stereo unspecified),.,.,.,.,.,-
COC(=O)c1cc(-c2c(C)nn(-c3ccccc3)c2C)n[nH]1,-,-,-,-,5.9,-
CN(C)c1ccc(N/C=C/C(=O)c2ccccc2)cc1,-,92,-,-,-,67
SMILES,PPC-1+TRAIL kill,FLuc inhib CS,FLuc act counter,APP 5'UTR act,NF-kB expr up,C8 TRAIL sens
O=C(Cc1ccccc1)Nc1ccc(NC(=O)c2ccco2)nc1,-,-,-,-,-,-
CCc1ccc(NC(=O)c2cc(C(C)C)on2)cc1,-,-,-,137,8,-
O=C(Nc1nnc(-c2ccco2)s1)C1CC1,-,-,-,-,-,-
COc1cc(OC)cc(C(=O)Oc2ccc(/C=N/Nc3nc4ccccc4s3)cc2OC)c1,-,-,-,-,-,-
COc1ccc(C(=O)OCCc2ccc(O)cc2)cc1,-,-,-,-,6.7,-
Nc1ccc2nc(N)sc2c1,.,.,.,.,.,-
CCc1ccc(-c2nc(-c3ccncc3)no2)cc1,-,-,-,168,3.4,-
COC(=O)c1sc(SC)c(S(=O)(=O)C(C)C)c1N/N=C(\C#N)C(=O)c1ccccc1,-,.,.,.,.,-
N/C(=N\OC(=O)Cc1ccccc1)c1ccccn1,-,-,-,-,-,-
